Measurements: PMC2151523 (The Journal of General Physiology, 2006)
Where “and” joins values, the source holds several entries; their conditions need not be identical. Equal values may be shown once. Read-outs that look alike come from different tables or passages of the source.

Tests used:
[1] = molecular target: T1, bovine rod CNGA1 channels (Bos taurus, UniProt Q00194); format: biochemical; conditions: for δ (Woodhull fit, best-fit): four blockers in the same patch (Fig. 4 C)
T1 sequence (Q00194 1-690): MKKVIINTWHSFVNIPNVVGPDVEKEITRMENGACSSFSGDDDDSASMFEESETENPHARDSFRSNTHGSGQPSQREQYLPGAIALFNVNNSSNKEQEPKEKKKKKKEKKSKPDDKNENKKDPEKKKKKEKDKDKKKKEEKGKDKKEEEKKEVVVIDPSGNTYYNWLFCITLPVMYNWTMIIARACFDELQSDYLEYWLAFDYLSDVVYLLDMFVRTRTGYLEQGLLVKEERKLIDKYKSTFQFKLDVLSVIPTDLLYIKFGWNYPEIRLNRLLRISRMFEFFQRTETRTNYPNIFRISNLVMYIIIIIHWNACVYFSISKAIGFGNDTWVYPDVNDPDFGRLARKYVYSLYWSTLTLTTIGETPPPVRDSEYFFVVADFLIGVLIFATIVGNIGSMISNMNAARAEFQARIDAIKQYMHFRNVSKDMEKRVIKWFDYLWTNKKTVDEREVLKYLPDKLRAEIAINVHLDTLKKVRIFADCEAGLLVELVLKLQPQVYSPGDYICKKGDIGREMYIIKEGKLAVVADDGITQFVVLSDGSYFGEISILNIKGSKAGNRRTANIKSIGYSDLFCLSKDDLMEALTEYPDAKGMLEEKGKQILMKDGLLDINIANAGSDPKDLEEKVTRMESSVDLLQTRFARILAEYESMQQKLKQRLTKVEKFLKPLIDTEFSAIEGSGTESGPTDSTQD
Procedure, shortened: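 Inside-out patches from HEK293 cells expressing bovine rod CNGA1. Bath and pipette solution: 160 mM NaCl, 1 mM EGTA, 1 mM EDTA, 10 mM HEPES, pH 7.4. Currents were elicited with 1 mM cGMP by steps from −80 to +80 mV in 20 mV increments from a 0 mV holding potential. Records without cGMP were subtracted, and blocker was added to the bath. Block was read 10–40 s after exchange, at the end of the +80 mV pulse. KD and n came from a Hill fit. δ came from Woodhull fits of per-voltage KD and was averaged over 10 patches. Comparisons were made in the same patch and bracketed by controls.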

[2] = test system: 391C cysteine-less CNGA1 channels; format: biochemical, bovine; conditions: for modification rate open state versus closed state: average rates (Fig. 11 D)
Procedure, shortened: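 391C channels were expressed in Xenopus oocytes and recorded 3–5 d after cRNA injection. Solutions contained 120 mM NaCl, 1 mM EGTA, 1 mM EDTA, 10 mM HEPES, pH 7.4. MTS reagent was applied for 2 s at 0 mV, with 2 mM cGMP (open state) or without it (closed state). Current was then monitored by a 50-ms step to +80 mV in 2 mM cGMP. Each value is the mean of at least three experiments.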

[3] = test system: CNGA1 channels; conditions: cited from earlier work
[4] = molecular target: T2, CNGA1 channel (Bos taurus, UniProt Q00194); assay: Single channel recordings of blockade, inside-out patches; format: biochemical, bovine; conditions: +70 mV, 2 mM cGMP
T2 sequence (Q00194 1-690): T1 sequence (Q00194 1-690)
Procedure, shortened: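 Single-channel recordings were made in inside-out patches with 7–10 MΩ pipettes at +70 mV with saturating 2 mM cGMP. Signals were sampled at 20 kHz, Bessel-filtered at 5 kHz, then digitally filtered at 2 kHz. Amplitude histograms (40 s of record) were fitted with two Gaussians. Open dwell-time distributions were fitted with two exponentials. τ2 was normalised to its blocker-free value, and its dose response was fitted with a Hill equation.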

[5] = test system: Kv channels; conditions: cysteine at valine of PVP region; ref Liu et al., 1997; cited from earlier work
[6] = test system: CNGA1 channels; conditions: ref Flynn and Zagotta, 2001; cited from earlier work
[7] = test system: 391C CNGA1 channels; assay: Cd2+ inhibition in the closed state and its slowing by blocker; format: biochemical, bovine
[8] = read-out: average KD0, 0 mV, average of several patches
[9] = 500 μM reagent, estimated from τ

CC[N+](CC)(CC)CC [TEA, tetraethylammonium]
reduction in current ([1]; 5 mM blocker, +80 mV, 1 mM cGMP): ~35%
average δ ([1]; average of several patches): −0.31 ± 0.04
Kd [1, 8]: 35 mM

CCC[N+](CC)(CC)CC [C3-TEA]
average δ ([1]; average of several patches): −0.40 ± 0.08
Kd [1, 8]: 31 mM

CC[N+](CC)(CC)CCSS(C)(=O)=O [MTSTEA]
modification rate open state versus closed state [2]: three to seven

CCCCCC[N+](CC)(CC)CC [C6-TEA, hexyltriethylammonium]
average δ ([1]; average of several patches): −0.48 ± 0.02
δ (Woodhull fit, best-fit) ([1]; 1 mM cGMP): −0.53 ± 0.02
Kd [1, 8]: 5 mM

Cc1cc(N)c2ccccc2[n+]1CCCCCCCCCC[n+]1c(C)cc(N)c2ccccc21 [dequalinium]
apparent affinity for closed channels compared with open channels ([3]; ref Rosenbaum et al., 2004): three- to fivefold

CCCC[N+](CC)(CC)CC [C4-TEA]
average δ ([1]; average of several patches): −0.40 ± 0.03
δ (Woodhull fit, best-fit) ([1]; 1 mM cGMP): −0.45 ± 0.02
Kd [1, 8]: 11 mM

CCCCCCCCCC[N+](CC)(CC)CC [C10-TEA, decyltriethyl ammonium]
amplitude for the open state ([4]; 5 μM blocker): 2.317 ± 0.002 pA
area of the nonconductive level in current histogram ([4]; 5 μM blocker, 5% without blocker): 26%
area of the open state in amplitude histogram ([4]; 5 μM blocker, 95% without blocker): 74%
open dwell-time fraction A1 ([4]; 25 μM blocker): 0.19
open dwell-time fraction A2 ([4]; 25 μM blocker): 0.81
open dwell-time fast component τ1 ([4]; 25 μM blocker, 0.7 ms in control): ~0.7 ms and 0.6 ms
apparent mean open time of the main (slow) component, τ2 ([4]; 25 μM blocker, 12.2 ms in control): 3.74 ms and 3.7 ms
extent of blockade at subsaturating versus saturating cGMP ([1]; 5 μM blocker, +80 mV): Blockade was larger at subsaturating levels of cGMP
blockade levels under saturating cGMP, cIMP or cAMP ([1]; 15 μM blocker, +80 mV, 16 mM agonist): Blockade levels were larger for cIMP and cAMP
Hill coefficient n ([1]; +80 mV, 1 mM cGMP, one patch (Fig. 2 A)): 1.19 ± 0.04
δ (Woodhull fit, best-fit) ([1]; 1 mM cGMP): −0.44 ± 0.01
Kd [1, 8]: 0.05 ± 0.01 mM
Kd ([1]; read-out: average KDc, four different patches): 0.0023 ± 0.0006 mM

CCCCNc1ccc(C(=O)OCCN(C)C)cc1 [Tetracaine, tetracaine]
apparent affinity in the closed state compared with the open state ([3]; ref Fodor et al., 1997b, Ghatpande et al., 2003): ~10^3 times higher

CCCCCCCC[N+](CC)(CC)CC [C8-TEA]
δ (Woodhull fit, best-fit) ([1]; 1 mM cGMP): −0.44 ± 0.02
Kd [1, 8]: 0.9 ± 0.2 mM

CCCCCCCCCC[N+](C)(C)C [C10-TMA, decyl-trimethyl ammonium]
difference in apparent affinity as compared with C10-TEA ([1]; 50 μM, +80 mV, 1 mM cGMP): 1.8 fold

C[N+](C)(C)CCSS(C)(=O)=O [MTSET, trimethylammonium ethyl-MTS]
modification rate in the closed state [5]: 1 M⁻¹ s⁻¹
state-dependent accessibility (modification rate) [5]: ~10^6 M^−1s^−1

CS(=O)(=O)SCCN [MTSEA, amino ethyl-MTS]
modification rates in both closed and open state [6]: 10^3–10^4 M^−1s^−1

CC[N+](CC)(CC)CCCSS(C)(=O)=O [MTS-PtrEA]
time constant τ of modification, open state ([2]; 500 μM reagent, 2 mM cGMP): 5.7 ± 0.3 s
time constant τ of modification, closed state ([2]; 500 μM reagent, absence of cGMP): 27 ± 1 s
modification rate, closed state [2, 9]: 74 M⁻¹ s⁻¹
modification rate, open state [2, 9]: 351 M⁻¹ s⁻¹
modification rate open state versus closed state [2]: three to seven

[Cl][Cd][Cl] [Cd^2+, CdCl2]
time constant τ of current inhibition by Cd2+, closed state ([7]; 6 μM Cd2+, no cGMP, no blocker): 2.64 ± 0.08 s
effect on cysteine-less wild-type channels ([7]; 50 μM Cd2+, unpublished data): no effect
recovery of current inhibition ([7]; unpublished data): 20–40%
time course τ of recovery of current inhibition ([7]; unpublished data): ~100 s
